In ChEMBL document CHEMBL3399929 (Bioorg Med Chem, 2015):
≈ marks a conversion by molar mass, not a printed value. Calls of active or inactive are those of the source. No cut-off for these calls is given here.

Tests used:
[1] = tested on: Mycobacterium tuberculosis; assay: Bactericidal activity against non-replicating Mycobacterium tuberculosis H37Rv Wayne model under hypoxic/oxygen depleted conditions assessed as log reduction after 4 days by serial dilution assay; format: functional
How it was run: (§1)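 Wayne hypoxia model. A mid-log 7H9 culture was diluted to about 10^5 cfu/mL, and 10 mL was sealed in 20 mL headspace vials. Vials were stirred slowly at 37 °C for 20–22 days, until methylene blue indicator (1.5 µg/mL) decolorized. Drug was then injected through the septum, and vials were incubated 4 more days at 37 °C. Tests were run in duplicate, with CFU counted on 7H10 agar plates.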

[2] = tested on: Mycobacterium tuberculosis; assay: Antimycobacterial activity against Mycobacterium tuberculosis H37Rv infected in mouse chronic TB model assessed as survival rate at 173 umol/kg administered via esophageal cannula 6 times a week for 4 weeks relative to untreated control; format: functional
How it was run: (§2)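 Male Balb/C mice (8–10 weeks, 18–20 g), ten per group, were infected intravenously with 5 × 10^6 CFU H37Rv in 0.2 mL. Dosing by gavage began on day 1, six times weekly for 4 weeks, with the last dose on day 28. Survival was followed to day 30. Survivors were sacrificed on day 30, and lung and spleen homogenates were plated on 7H10/OADC at 37 °C for 4–6 weeks. Results were compared with an untreated infected group.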

[3] = Inhibition of Mycobacterium smegmatis TMC 607 ATP synthase incubated for 10 mins prior to NADH addition measured after 1 hr by luminescence assay; set-up: species or system Mycolicibacterium smegmatis
Klebsiella pneumoniae = assay: Antibacterial activity against Klebsiella pneumoniae ATCC 27736 at 50 ug/ml; format: functional, organism-based
Candida albicans = assay: Antifungal activity against Candida albicans at 50 ug/ml; format: functional, organism-based
[4] = Tmax in Sprague-Dawley rat at 10 mg/kg, po; format: ADME, organism-based; set-up: dose 10 mg/kg, route oral; conditions: in vivo
How it was run: (§3)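 Male Sprague–Dawley rats (250 ± 25 g) each received a single oral dose of 10 mg/kg or an intravenous dose of 1 mg/kg. Plasma concentration–time profiles were obtained with three rats per time point. Parameters were calculated with a two-compartmental model, and values are averages of three rats. Cmax is given as mean ± SEM.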

Sporothrix schenckii = assay: Antifungal activity against Sporothrix schenckii at 50 ug/ml; format: functional, organism-based
[5] = tested on: Mycobacterium tuberculosis H37Rv; assay: Inhibition of Mycobacterium tuberculosis H37Rv ATP synthase assessed as reduction in total ATP content at 12.5 ug/ml after 18 hrs by bead-vortexing settling method
How it was run: (§4)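 H37Rv was declumped by bead-vortexing and settling, adjusted to McFarland 1, then diluted 100-fold. Portions of 1 mL in tubes with 0.5 mm glass beads were exposed to compound for 18 h at 37 °C. Samples were heated 8–10 min, chilled on ice, and bead-beater lysed. Cleared lysate ATP was measured by luciferase assay.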

[6] = tested on: Trichophyton mentagrophytes; assay: Antifungal activity against Trichophyton mentagrophytes at 50 ug/ml; format: functional, organism-based
Aspergillus fumigatus = assay: Antifungal activity against Aspergillus fumigatus at 50 ug/ml; format: functional, organism-based
[7] = Elimination half life in Sprague-Dawley rat at 10 mg/kg, po; format: ADME, organism-based; set-up: dose 10 mg/kg, route oral; conditions: in vivo, read-out: beta t1/2 (converted); how it was run: as §3
[8] = Volume of distribution at steady state in Sprague-Dawley rat at 1 mg/kg, iv; format: ADME, organism-based; set-up: dose 1 mg/kg, route intravenous; conditions: in vivo, read-out: Vdss; how it was run: as §3
[9] = Cytotoxicity against African green monkey Vero cells after 72 hrs yb resazurin assay; format: cell-based; conditions: chlorocebus sabaeus
How it was run: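 Vero cells were seeded overnight in RPMI with 10% heat-inactivated FBS at 37 °C, 5% CO2. Cells were exposed in triplicate to concentrations from 100 to 1.56 µg/mL for 72 h. Resazurin (0.1%) was then added for 4–5 h, and fluorescence was read at ex 530/em 590 nm. CC50 was derived from the fluorescence plot.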

[10] = Inhibition of Swiss mouse liver ATP synthase after 1 hr
How it was run: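 Liver mitochondria came from an overnight-fasted adult Swiss mouse, isolated by differential centrifugation in sucrose/Tris-MOPS/EGTA buffer pH 7.4 and assayed the same day. Mitochondria (100 µg) were stirred at room temperature with 100 µM compound in Tris/HCl, sucrose, 5 mM MgCl2 and 100 µM diadenosine pentaphosphate, pH 7.4. The reaction was started with 1 mM ADP, 20 mM Pi and 50 mM succinate, stopped after 1 h with EDTA-TCA, and ATP was read by luciferase.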

[11] = Cmax in Sprague-Dawley rat at 1 mg/kg, iv; format: ADME, organism-based; set-up: dose 1 mg/kg, route intravenous; conditions: in vivo; how it was run: as §3
[12] = tested on: Mycobacterium tuberculosis; assay: Antimycobacterial activity against Mycobacterium tuberculosis H37Rv after 4 weeks by agar dilution assay; format: functional
How it was run: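 Agar dilution method. DMSO stocks (5 mg/mL) were serially diluted in DMSO, and 0.1 mL of each was mixed into 1.9 mL Middlebrook 7H10 agar with OADC and set as slants. Each tube received about 10^5 bacilli from a 3-week Lowenstein–Jensen culture suspended in saline with 0.05% Tween-80. Tubes were incubated at 37 °C for 4 weeks. MIC was the lowest concentration with no visible growth.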

[13] = tested on: Mycobacterium tuberculosis; assay: Bactericidal activity against non-replicating Mycobacterium tuberculosis H37Rv Wayne model under hypoxic/oxygen depleted conditions assessed as log reduction at 10 ug/ml after 4 days by serial dilution assay; format: functional; how it was run: as §1
Staphylococcus aureus = assay: Antibacterial activity against Staphylococcus aureus ATCC 25923 at 50 ug/ml; format: functional, organism-based
Candida parapsilosis = assay: Antifungal activity against Candida parapsilosis ATCC 22019 at 50 ug/ml; format: functional, organism-based
[14] = Oral bioavailability in Sprague-Dawley rat at 10 mg/kg; format: ADME, organism-based; conditions: in vivo; how it was run: as §3
[15] = tested on: Mycobacterium tuberculosis H37Rv; assay: Inhibition of Mycobacterium tuberculosis H37Rv ATP synthase assessed as reduction in total ATP content at 50 ug/ml after 18 hrs by bead-vortexing settling method; how it was run: as §4
Escherichia coli = assay: Antibacterial activity against Escherichia coli ATCC 9637 at 50 ug/ml; format: functional, organism-based
[16] = tested on: Mycobacterium tuberculosis; assay: Antimycobacterial activity against Mycobacterium tuberculosis H37Rv infected in mouse chronic TB model assessed as log reduction in lungs at 87 umol/kg administered via esophageal cannula 6 times a week for 4 weeks relative to untreated control; format: functional
[17] = Mean residence time in Sprague-Dawley rat at 10 mg/kg, po; format: ADME, organism-based; set-up: dose 10 mg/kg, route oral; conditions: in vivo; how it was run: as §3
Rattus norvegicus [18] = assay: Clearance in Sprague-Dawley rat at 10 mg/kg, po; format: ADME, organism-based; set-up: dose 10 mg/kg, route oral; conditions: in vivo; how it was run: as §3
[19] = AUC in Sprague-Dawley rat at 1 mg/kg, iv; format: ADME, organism-based; set-up: dose 1 mg/kg, route intravenous; conditions: plasma; how it was run: as §3
Pseudomonas aeruginosa = assay: Antibacterial activity against Pseudomonas aeruginosa ATCC BAA-427 at 50 ug/ml; format: functional, organism-based
Rattus norvegicus [20] = assay: AUC in Sprague-Dawley rat at 10 mg/kg, po; format: ADME, organism-based, Plasma; set-up: dose 10 mg/kg, route oral; conditions: in vivo; how it was run: as §3
[21] = Elimination half life in Sprague-Dawley rat at 1 mg/kg, iv; format: ADME, organism-based; set-up: dose 1 mg/kg, route intravenous; conditions: in vivo, read-out: beta t1/2 (converted); how it was run: as §3
Rattus norvegicus [22] = assay: Volume of distribution at steady state in Sprague-Dawley rat at 10 mg/kg, po; format: ADME, organism-based; set-up: dose 10 mg/kg, route oral; conditions: in vivo; how it was run: as §3
[23] = tested on: Mycobacterium tuberculosis; assay: Antimycobacterial activity against Mycobacterium tuberculosis H37Rv infected in mouse chronic TB model assessed as log reduction in spleen at 87 umol/kg administered via esophageal cannula 6 times a week for 4 weeks relative to untreated control; format: functional
Cryptococcus neoformans = assay: Antifungal activity against Cryptococcus neoformans at 50 ug/ml; format: functional, organism-based
[24] = tested on: Mycobacterium tuberculosis; assay: Antimycobacterial activity against Mycobacterium tuberculosis H37Rv infected in mouse chronic TB model assessed as log reduction in spleen at 173 umol/kg administered via esophageal cannula 6 times a week for 4 weeks relative to untreated control; format: functional
[25] = Selectivity ratio of IC50 for Mycobacterium smegmatis TMC 607 ATP synthase to IC50 for Swiss mouse liver ATP synthase
[26] = Selectivity index, ratio of CC50 for African green monkey Vero cells to MIC100 for Mycobacterium tuberculosis H37Rv; format: toxicity, cell-based; conditions: read-out: Selectivity Index
How it was run: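 Selectivity index is CC50 from the Vero resazurin assay divided by the agar-dilution MIC against H37Rv.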

[27] = tested on: Mycobacterium tuberculosis; assay: Bactericidal activity against non-replicating Mycobacterium tuberculosis H37Rv Wayne model under hypoxic/oxygen depleted conditions assessed as log reduction at 100 ug/ml after 4 days by serial dilution assay; format: functional; how it was run: as §1
[28] = Clearance in Sprague-Dawley rat at 1 mg/kg, iv; format: ADME, organism-based; set-up: dose 1 mg/kg, route intravenous; conditions: in vivo; how it was run: as §3
[29] = tested on: Mycobacterium tuberculosis; assay: Antimycobacterial activity against Mycobacterium tuberculosis H37Rv infected in mouse chronic TB model assessed as log reduction in lungs at 173 umol/kg administered via esophageal cannula 6 times a week for 4 weeks relative to untreated control; format: functional
[30] = Tmax in Sprague-Dawley rat at 1 mg/kg, iv; format: ADME, organism-based; set-up: dose 1 mg/kg, route intravenous; conditions: in vivo; how it was run: as §3
[31] = tested on: Mycobacterium tuberculosis; assay: Antimycobacterial activity against Mycobacterium tuberculosis H37Rv infected in mouse chronic TB model assessed as survival rate at 87 umol/kg administered via esophageal cannula 6 times a week for 4 weeks relative to untreated control; format: functional; how it was run: as §2
[32] = Cmax in Sprague-Dawley rat at 10 mg/kg, po; format: ADME, organism-based; set-up: dose 10 mg/kg, route oral; conditions: in vivo; how it was run: as §3
[33] = tested on: Mycobacterium tuberculosis; assay: Antimycobacterial activity against Mycobacterium tuberculosis H37Rv infected in mouse chronic TB model assessed as survival rate at 490 umol/kg administered via esophageal cannula 6 times a week for 4 weeks relative to untreated control; format: functional; conditions: 672 h; how it was run: as §2
[34] = tested on: Mycobacterium tuberculosis; assay: Bactericidal activity against non-replicating Mycobacterium tuberculosis H37Rv Wayne model under hypoxic/oxygen depleted conditions assessed as log reduction at 50 ug/ml after 4 days by serial dilution assay; format: functional; how it was run: as §1

CCN(CC)Cc1cc(N(c2cc(C)nc3cc(Cl)ccc23)S(=O)(=O)c2cccc(Cl)c2Cl)ccc1O
MIC100 [1]: 3.12 µg/mL (≈ 5.39 µM) | Survival [2]: 60% | IC50 ([3]; read-out: IC50): 510 nM | Activity (Klebsiella pneumoniae): inactive | Activity (Candida albicans): inactive | Tmax [4]: 0.5 h | Activity (Sporothrix schenckii): inactive | inhibition [5]: 60% | Activity [6]: inactive | Activity (Aspergillus fumigatus): inactive | half-life [7]: 4.2 h | Vd [8]: 0.84 L/kg | CC50 at 72 h [9]: > 300 µg/mL | IC50 [10]: > 100000 nM | Cmax [11]: 2420 ng/mL | MIC100 [12]: 3.12 µg/mL (≈ 5.39 µM) | log10CFU/ml [13]: 1.14 | Activity (Staphylococcus aureus): inactive | Activity (Candida parapsilosis): inactive | bioavailability [14]: 1.72% | inhibition [15]: 31% | Activity (Escherichia coli): inactive | log10cfu [16]: 1 | MRT [17]: 6.69 h | CL (Rattus norvegicus [18]): 1 mL/min/kg | AUC [19]: 16400 ng·h/mL | Activity (Pseudomonas aeruginosa): inactive | AUC (Rattus norvegicus [20]): 2813 ng·h/mL | half-life [21]: 8.84 h | Vdss (Rattus norvegicus [22]): 0.41 L/kg | log10cfu [23]: 1 | Activity (Cryptococcus neoformans): inactive | log10cfu [24]: 2.12 | Ratio IC50 [25]: > 155 | selectivity ratio [26]: > 96 | log10CFU/ml [27]: 2.34 | clearance [28]: 1.17 mL/min/kg | log10cfu [29]: 2.12 | Tmax [30]: 5 min | Survival [31]: 40% | Cmax [32]: 616 ng/mL

CC[C@@H](CO)NCCN[C@@H](CC)CO [ETHAMBUTOL]
survival at 490 µmol/kg [33]: 90%

Cc1ncc([N+](=O)[O-])n1CCO [METRONIDAZOLE]
MIC100 [1]: inactive | IC50 [3]: Not Active | log10CFU/ml [34]: 1.16
